Data reported in paper PMC3128789 (Nuclear medicine and biology, 2011).
Where two headings read alike, the source gives them in different places.

Tests used:
[1] = by 5 h; cited from earlier work
hexokinase = conditions: cited from earlier work
glucose dehydrogenase = conditions: enzyme derived from rat liver; cited from earlier work
[2] = Urinary excretion of radioactivity; assay type: in vivo, Sprague-Dawley rats; conditions: by 24 h, 3H radioactivity
Outline: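 Rats under isoflurane received 74 kBq (2 μCi) [1-³H]6FDG by tail vein and were handled as in the ¹⁸F study: recovery in a metabolic cage for the later time points. Urine radioactivity was counted directly and expressed as a percentage of injected radioactivity at 1, 6 and 24 h.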

[3] = assay type: in vivo, Sprague-Dawley rats
[4] = assay type: in vivo, Sprague-Dawley rats; conditions: 1 h biodistribution time
[5] = HPLC quantification of neutral radioactivity; assay type: in vivo, Sprague-Dawley rats
[6] = intact rats, without phlorizin (SGLT inhibitor) pre-treatment; cited from earlier work
[7] = assay type: in vivo, Sprague-Dawley rats; conditions: liver
Outline: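 Rats under 2% isoflurane in oxygen received the tracer by tail vein: about 37 MBq (1 mCi) for the 1 h point and 370 MBq (10 mCi) for 6 h. Tissues were homogenised in 8 mL/g ice-cold ethanol:PBS:water (65:10:25) and spun 15 min at 23,500 × g, 4 °C. The methanol-water extract was dried, taken up in water and run on formate-form AG 1-X8 anion exchange, eluting with water then formic acid. Columns were counted afterwards.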

[8] = assay type: in vivo, Sprague-Dawley rats; conditions: average of all tissues, 1 h after i.v. injection

CO[C@@H]([C@H](O)[C@H](O)CO)[C@@H](O)C=O [3OMG, 3-O-methyl-glucose, reference compound]
urinary excretion [1]: 50%
phosphorylation by hexokinase in vitro (hexokinase): can be phosphorylated

C[C@@H](O)[C@@H](O)[C@H](O)[C@@H](O)C=O [6-deoxy-D-glucose]
activity of glucose dehydrogenase on substrate (glucose dehydrogenase): same activity

O=C[C@H](O)[C@@H](O)[C@H](O)[C@H](O)CF [6FDG, 6-fluoro-6-deoxy-D-glucose]
activity of glucose dehydrogenase on substrate (glucose dehydrogenase): same activity
phosphorylation by hexokinase in vitro (hexokinase; preliminary evaluation): lack of its phosphorylation
urinary excretion of radioactivity, percentage of injected radioactivity [2]: less than 8%

OC[C@H]1OC(O)[C@H](O)[C@@H](O)[C@@H]1O (stereo partly drawn) [D-glucose]
activity of glucose dehydrogenase on substrate (glucose dehydrogenase): same activity

[3H]C1(O)O[C@H](CF)[C@@H](O)[C@H](O)[C@H]1O (stereo partly shown) [[1-^3H]6FDG]
blood radioactivity ([3]; 24 h after i.v. injection): negligible
percentage of 3H radioactivity eluting with water, anion exchange column ([3]; average across tissues, 1 h): 101%
percentage of 3H radioactivity eluting with water, anion exchange column ([3]; average across tissues, 24 h): 95%
percentage of 3H radioactivity eluting with water, anion exchange column ([3]; individual tissues, 1 h): ≥ 90%
percentage of 3H radioactivity eluting with water, cation exchange column [4]: ~100%
percentage of radioactivity eluting as [1-3H]6FDG (HPLC) ([5]; blood, 6 h): > 99%
percentage of radioactivity eluting as 6FDG (HPLC) ([5]; heart, 1 h (lowest tissue)): 90%
percentage of radioactivity eluting as [1-3H]6FDS (HPLC) ([5]; heart, 6 h (highest tissue)): 28%
percentage of radioactivity eluting as 6FDG (HPLC) ([5]; heart, 6 h (lowest tissue)): 69%
percentage of radioactivity eluting as [1-3H]6FDS (HPLC) ([5]; skeletal muscle, 24 h (highest tissue)): 31%
percentage of radioactivity eluting as 6FDG (HPLC) ([5]; skeletal muscle, 24 h (lowest tissue)): 65%

O=C[C@H](O)[C@@H](O)[C@H](O)[C@H](O)C[18F] [[^18F]6FDG, [^18F]6-fluoro-6-deoxy-D-glucose]
urinary excretion of [18F]6FDG [6]: little urinary excretion
percentage of 18F radioactivity remaining bound to the anion exchange column ([7]; 1 h): 1%
percentage of 18F radioactivity remaining bound to the anion exchange column ([7]; 6 h): 5%
percentage of homogenate 18F radioactivity in the methanol-water layer (extraction) [8]: 95.6 ± 2.6%
